Measurements as given in ChEMBL document CHEMBL1140884, “Oligodeoxyribonucleotide-based antagonists for Toll-like receptors 7 and 9” (2009).
Each block holds one molecule with its values, some of them ahead of it. Calls of active or inactive are those of the source. The rule behind the calls is not given here.

Key:
[1] = test system: PBMC; test: Induction of IL6 secretion in human PBMC; type: functional, cell-based
Method in brief: (§1)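 Human PBMCs (5×10^6/mL; 1×10^6 per well) were cultured 24 h with TLR9 agonist 5 µg/mL or TLR7/8 agonist 100 µg/mL, alone or with antagonist at 1:4. Compounds were dissolved in PBS. Supernatant cytokines were measured by Luminex human 25-plex bead assay. One representative donor of six.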

[2] = test system: PBMC; test: Induction of IL12 secretion in human PBMC; type: functional, cell-based; method in brief: as §1
[3] = test system: PBMC; test: Induction of IFN-gamma secretion in human PBMC; type: functional, cell-based; method in brief: as §1
[4] = test system: PBMC; test: Induction of IFNalpha secretion in human PBMC; type: functional, cell-based; method in brief: as §1
[5] = test system: PBMC; test: Induction of MIP1beta secretion in human PBMC; type: functional, cell-based; method in brief: as §1
[6] = biological target: Toll-like receptor 7 (Homo sapiens) (UniProt Q9NYK1); test: Agonist activity at TLR7/8 in human PBMC assessed as NF-kappaB activation at 100 ug/mL
[7] = test system: PBMC; test: (§2) Induction of IP10 secretion in human PBMC; type: functional, cell-based; method in brief: as §1
[8] = test system: PBMC; test: Induction of MCP1 secretion in human PBMC; type: functional, cell-based; method in brief: as §1
[9] = test system: PBMC; test: Induction of MIG secretion in human PBMC; type: functional, cell-based; method in brief: as §1
[10] = test system: PBMC; test: Induction of TNFalpha secretion in human PBMC; type: functional, cell-based; method in brief: as §1
[11] = test system: PBMC; test: as §2; type: functional, cell-based; method in brief: as §1; remark: listed apart in the source
[12] = test system: Mus musculus; test: Induction of IL12 secretion in C57BL/6 mouse at 20 mg/kg, sc; type: functional, organism-based; parameters: dose 20 mg/kg
Method in brief: (§3)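 Female C57BL/6 mice, 6–8 weeks old (n=3), were injected sc with single compounds at 0.25 or 20 mg/kg. Serum was collected by retro-orbital bleed 2 h later and cytokines were measured by Luminex mouse 20-plex assay.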

[13] = biological target: T1, Toll-like receptor 9 (Mus musculus) (UniProt Q9EQU3); test: Agonist activity at mouse TLR9 expressed in HEK293 cells assessed as activation of NF-kappaB at 10 ug/mL by SEAP reporter gene assay; type: functional, cell-based
T1 sequence (whole entry): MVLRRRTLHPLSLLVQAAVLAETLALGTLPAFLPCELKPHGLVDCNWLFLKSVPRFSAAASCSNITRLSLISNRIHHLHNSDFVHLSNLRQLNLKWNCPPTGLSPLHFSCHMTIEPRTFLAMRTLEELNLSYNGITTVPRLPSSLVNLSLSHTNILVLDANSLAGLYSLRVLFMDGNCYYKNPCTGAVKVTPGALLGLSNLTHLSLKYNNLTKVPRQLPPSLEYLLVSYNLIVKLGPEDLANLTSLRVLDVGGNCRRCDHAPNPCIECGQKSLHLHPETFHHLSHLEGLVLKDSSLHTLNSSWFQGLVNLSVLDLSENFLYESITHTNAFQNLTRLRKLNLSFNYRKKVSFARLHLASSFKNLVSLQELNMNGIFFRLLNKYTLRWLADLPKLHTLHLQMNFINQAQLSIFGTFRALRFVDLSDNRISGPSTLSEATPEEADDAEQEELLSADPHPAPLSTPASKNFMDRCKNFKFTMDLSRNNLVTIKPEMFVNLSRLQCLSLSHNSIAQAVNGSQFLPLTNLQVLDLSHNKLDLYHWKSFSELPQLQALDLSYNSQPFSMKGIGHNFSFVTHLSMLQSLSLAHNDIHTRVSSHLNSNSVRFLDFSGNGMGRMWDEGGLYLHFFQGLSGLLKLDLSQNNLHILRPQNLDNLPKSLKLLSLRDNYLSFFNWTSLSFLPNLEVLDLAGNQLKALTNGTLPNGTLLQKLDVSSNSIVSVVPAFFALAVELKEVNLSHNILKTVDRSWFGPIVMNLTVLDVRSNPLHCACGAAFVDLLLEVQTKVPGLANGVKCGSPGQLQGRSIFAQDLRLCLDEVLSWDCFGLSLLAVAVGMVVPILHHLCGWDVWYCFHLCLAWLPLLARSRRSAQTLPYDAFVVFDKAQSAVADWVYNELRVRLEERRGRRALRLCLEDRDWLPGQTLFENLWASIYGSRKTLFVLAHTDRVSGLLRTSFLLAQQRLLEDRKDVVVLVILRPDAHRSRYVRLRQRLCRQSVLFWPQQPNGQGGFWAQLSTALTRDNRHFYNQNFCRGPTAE
Method in brief: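 HEK293 cells stably expressing mouse TLR9 were transiently transfected with a SEAP reporter for 6 h. Compounds were added at 10 µg/mL for 18 h. SEAP was read with Quanti-Blue substrate and expressed as fold change in NF-κB activity.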

[14] = test system: Mus musculus; test: Induction of cytokine KC secretion in C57BL/6 mouse at 20 mg/kg, sc; type: functional, organism-based; parameters: dose 20 mg/kg; method in brief: as §3
[15] = test system: Mus musculus; test: Induction of IP10 secretion in C57BL/6 mouse at 20 mg/kg, sc; type: functional, organism-based; parameters: dose 20 mg/kg; method in brief: as §3
[16] = species: Mus musculus; test: Inhibition of 5'-TCTGACRTTCT-X-TCTTRCAGTCT-3'-induced IL12 production in C57BL/6 mouse measured after 2 hrs of induction by ELISA; type: functional, organism-based
Method in brief: (§4)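 C57BL/6 mice (n=3) were given TLR9 agonist 0.25 mg/kg sc in the left flank and various antagonist doses sc in the right flank at the same time. Serum IL-12 was measured by sandwich ELISA 2 h after agonist.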

[17] = test system: Mus musculus; test: Induction of cytokine MIG secretion in C57BL/6 mouse at 20 mg/kg, sc; type: functional, organism-based; parameters: dose 20 mg/kg; method in brief: as §3
[18] = test system: Mus musculus; test: Induction of cytokine MCP1 secretion in C57BL/6 mouse at 20 mg/kg, sc; type: functional, organism-based; parameters: dose 20 mg/kg; method in brief: as §3
[19] = test system: Mus musculus; test: Induction of IL6 secretion in C57BL/6 mouse at 20 mg/kg, sc; type: functional, organism-based; parameters: dose 20 mg/kg; method in brief: as §3
[20] = biological target: T1, Toll-like receptor 9 (Mus musculus); test: Antagonist activity at mouse TLR9 expressed in HEK293 cells assessed as inhibition of 5'-CTATCTGACGTTCTCTGT-3'-induced NF-kappaB activation by SEAP reporter gene assay; type: functional, cell-based
Method in brief: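 Mouse TLR9-HEK293 cells were transfected with a SEAP reporter for 6 h. They were then stimulated for 18 h with agonist (0.25 or 0.5 µg/mL) plus increasing antagonist concentrations or set agonist:antagonist ratios. Quanti-Blue read-out, reported as % NF-κB activity with agonist alone as 100%.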

[21] = test system: Mus musculus; test: Inhibition of 5-TCTGACRTTCT-X-TCTTRCAGTCT-3-induced IL12 production in C57BL/6 mouse at 20 mg/kg, sc up to 120 hrs; type: functional; conditions: C57BL/6, sc, route subcutaneous
Method in brief: (§5)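 Female C57BL/6 mice, 6-8 weeks, n = 3, given antagonist 20 mg/kg sc. TLR9 agonist at 0.25 mg/kg sc at various intervals afterward; blood taken 2 h after agonist and serum IL-12 measured by sandwich ELISA. Representative of more than six independent experiments.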

[22] = test system: Mus musculus; test: Inhibition of 5'-TCTGACRTTCT-X-TCTTRCAGTCT-3'-induced IL12 production in C57BL/6 mouse treated 6 hrs of induction and measured after 2 hrs at 2 mg/kg, sc; type: functional; conditions: C57BL/6, sc, route subcutaneous
Method in brief: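 Mice received antagonist sc at a low or high dose, then TLR9 agonist sc 6 h later. Serum IL-12 was determined 2 h after agonist administration.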

[23] = test system: Mus musculus; test: Inhibition of 5-TCTGACRTTCT-X-TCTTRCAGTCT-3-induced IL12 production in C57BL/6 mouse treated 6 hrs of induction and measured after 2 hrs at 20 mg/kg, sc; type: functional; conditions: C57BL/6, sc, route subcutaneous
[24] = test system: Mus musculus; test: Induction of IL10 secretion in C57BL/6 mouse at 20 mg/kg, sc; type: functional, organism-based; parameters: dose 20 mg/kg; method in brief: as §3
[25] = species: Mus musculus; test: Inhibition of 5'-TCTGACRTTCT-X-TCTTRCAGTCT-3'-induced IL12 production in C57BL/6 mouse at 1:4 agonist to drug ratio by ELISA; type: functional, organism-based; method in brief: as §4
[26] = test system: Mus musculus; test: Inhibition of 5-TCTGACRTTCT-X-TCTTRCAGTCT-3-induced IL12 production in C57BL/6 mouse at 20 mg/kg, sc up to 168 hrs; type: functional, organism-based; parameters: dose 20 mg/kg; method in brief: as §5

Chain of Toll-like receptor 7 (Homo sapiens) (Q9NYK1 whole entry, looked up): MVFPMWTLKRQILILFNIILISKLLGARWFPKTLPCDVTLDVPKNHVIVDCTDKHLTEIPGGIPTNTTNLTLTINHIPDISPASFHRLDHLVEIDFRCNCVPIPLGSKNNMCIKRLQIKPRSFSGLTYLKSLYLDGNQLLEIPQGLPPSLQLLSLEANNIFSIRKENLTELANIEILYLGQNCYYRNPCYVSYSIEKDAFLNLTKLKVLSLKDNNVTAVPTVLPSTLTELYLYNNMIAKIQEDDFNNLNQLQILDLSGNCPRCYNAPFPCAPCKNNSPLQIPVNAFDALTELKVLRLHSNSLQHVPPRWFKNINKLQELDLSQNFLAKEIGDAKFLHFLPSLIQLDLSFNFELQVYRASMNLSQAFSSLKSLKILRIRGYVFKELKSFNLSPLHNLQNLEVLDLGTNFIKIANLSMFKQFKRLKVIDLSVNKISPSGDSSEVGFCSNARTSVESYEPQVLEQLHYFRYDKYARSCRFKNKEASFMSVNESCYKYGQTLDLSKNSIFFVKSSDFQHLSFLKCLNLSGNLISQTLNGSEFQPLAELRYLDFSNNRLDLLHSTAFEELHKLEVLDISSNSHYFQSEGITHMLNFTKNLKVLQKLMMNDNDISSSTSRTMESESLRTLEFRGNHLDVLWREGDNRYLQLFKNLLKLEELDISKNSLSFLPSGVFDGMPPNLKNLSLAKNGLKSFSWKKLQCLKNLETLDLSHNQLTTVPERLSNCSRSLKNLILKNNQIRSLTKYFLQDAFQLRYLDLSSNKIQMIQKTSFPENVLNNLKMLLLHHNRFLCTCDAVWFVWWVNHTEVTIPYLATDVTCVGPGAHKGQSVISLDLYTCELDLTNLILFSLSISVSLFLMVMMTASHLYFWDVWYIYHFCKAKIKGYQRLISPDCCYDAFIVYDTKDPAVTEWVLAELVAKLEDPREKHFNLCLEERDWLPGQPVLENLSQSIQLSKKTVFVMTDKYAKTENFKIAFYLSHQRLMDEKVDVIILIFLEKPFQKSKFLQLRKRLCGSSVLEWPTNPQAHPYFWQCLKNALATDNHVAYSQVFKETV

- Activity [6]: Active
SMILES: Nc1ccn([C@@H]2O[C@H](COP(=O)(S)O[C@H]3[C@@H](O)[C@H](n4ccc(=O)[nH]c4=O)O[C@@H]3COP(=O)(S)O[C@H]3[C@@H](O)[C@H](n4ccc(=O)[nH]c4=O)O[C@@H]3COP(=O)(S)O[C@H]3[C@@H](O)[C@H](n4ccc5c(=O)[nH]c(N)nc54)O[C@@H]3COP(=O)(S)O[C@H]3[C@@H](O)[C@H](n4ccc(=O)[nH]c4=O)O[C@@H]3COP(=O)(S)O[C@H]3[C@@H](O)[C@H](n4ccc(N)nc4=O)O[C@@H]3COP(=O)(S)O[C@H]3[C@@H](O)[C@H](n4ccc5c(=O)[nH]c(N)nc54)O[C@@H]3COP(=O)(S)O[C@H]3[C@@H](O)[C@H](n4ccc(=O)[nH]c4=O)O[C@@H]3CO)[C@@H](OP(=O)(S)OC[C@H]3O[C@@H](n4ccc(=O)[nH]c4=O)[C@H](O)[C@@H]3OP(=O)(S)OC[C@H]3O[C@@H](n4ccc5c(=O)[nH]c(N)nc54)[C@H](O)[C@@H]3OP(=O)(S)OCC(O)COP(=O)(S)O[C@H]3[C@@H](O)[C@H](n4ccc5c(=O)[nH]c(N)nc54)O[C@@H]3COP(=O)(S)O[C@H]3[C@@H](O)[C@H](n4ccc(=O)[nH]c4=O)O[C@@H]3COP(=O)(S)O[C@H]3[C@@H](O)[C@H](n4ccc(N)nc4=O)O[C@@H]3COP(=O)(S)O[C@H]3[C@@H](O)[C@H](n4ccc(=O)[nH]c4=O)O[C@@H]3COP(=O)(S)O[C@H]3[C@@H](O)[C@H](n4ccc(=O)[nH]c4=O)O[C@@H]3COP(=O)(S)O[C@H]3[C@@H](O)[C@H](n4ccc5c(=O)[nH]c(N)nc54)O[C@@H]3COP(=O)(S)O[C@H]3[C@@H](O)[C@H](n4ccc(=O)[nH]c4=O)O[C@@H]3COP(=O)(S)O[C@H]3[C@@H](O)[C@H](n4ccc(N)nc4=O)O[C@@H]3COP(=O)(S)O[C@H]3[C@@H](O)[C@H](n4ccc5c(=O)[nH]c(N)nc54)O[C@@H]3COP(=O)(S)O[C@H]3[C@@H](O)[C@H](n4ccc(=O)[nH]c4=O)O[C@@H]3CO)[C@H]2O)c(=O)n1 (stereo partly specified)
- Activity [1]: Active
- Activity [2]: Active
- Activity [3]: Active
- Activity [4]: Active
- Activity [5]: Active
- Activity [7]: Active
- Activity [8]: Active
- Activity [9]: Active
- Activity [10]: Active
- Activity [11]: Active

- Activity [13]: inactive
- Activity [20]: Dose-dependent effect
SMILES: CO[C@@H]1[C@H](OP(=O)(S)OC[C@H]2O[C@@H](n3ccc(N)nc3=O)C[C@@H]2OP(=O)(S)OC[C@H]2O[C@@H](n3cnc4c(=O)[nH]c(N)nc43)C[C@@H]2OP(=O)(S)OC[C@H]2O[C@@H](n3cc(C)c(=O)[nH]c3=O)C[C@@H]2OP(=O)(S)OC[C@H]2O[C@@H](n3cc(C)c(=O)[nH]c3=O)C[C@@H]2OP(=O)(S)OC[C@H]2O[C@@H](n3ccc(N)nc3=O)C[C@@H]2OP(=O)(S)OC[C@H]2O[C@@H](n3cc(C)c(=O)[nH]c3=O)C[C@@H]2OP(=O)(S)OC[C@H]2O[C@@H](n3ccc(N)nc3=O)C[C@@H]2OP(=O)(S)OC[C@H]2O[C@@H](n3cc(C)c(=O)[nH]c3=O)C[C@@H]2OP(=O)(S)OC[C@H]2O[C@@H](n3cnc4c(=O)[nH]c(N)nc43)C[C@@H]2OP(=O)(S)OC[C@H]2O[C@@H](n3cc(C)c(=O)[nH]c3=O)C[C@@H]2O)[C@@H](COP(=O)(S)O[C@H]2[C@@H](OC)[C@H](n3cnc4c(=O)[nH]c(N)nc43)O[C@@H]2COP(=O)(S)O[C@H]2C[C@H](n3cc(C)c(=O)[nH]c3=O)O[C@@H]2COP(=O)(S)O[C@H]2C[C@H](n3ccc(N)nc3=O)O[C@@H]2COP(=O)(S)O[C@H]2C[C@H](n3cc(C)c(=O)[nH]c3=O)O[C@@H]2COP(=O)(S)O[C@H]2C[C@H](n3cnc4c(N)ncnc43)O[C@@H]2COP(=O)(S)O[C@H]2C[C@H](n3cc(C)c(=O)[nH]c3=O)O[C@@H]2COP(=O)(S)O[C@@H]2C[C@@H](n3ccc(N)nc3=O)O[C@H]2CO)O[C@H]1n1cnc2c(N)ncnc21 (stereo partly specified)
- Activity [12]: inactive
- Activity [14]: inactive
- Activity [15]: inactive
- Activity [16]: Dose-dependent effect
- Activity [17]: inactive
- Activity [18]: inactive
- Activity [19]: inactive
- inhibition in vivo at 20 mg/kg [21]: 50%
- inhibition in vivo at 2 mg/kg [22]: 50%
- inhibition in vivo at 20 mg/kg [23]: 90%
- Activity [24]: inactive
- Activity [25]: Active
- Activity [26]: Active
